Measured values published in ChEMBL document CHEMBL1145072, “Synthesis and biological evaluation of novel flavone-8-acetic acid derivatives as reversible inhibitors of aminopeptidase N/CD13” (J Med Chem, 2003).

Assays:
[1] = target: Aminopeptidase N (Homo sapiens) (UniProt P15144); assay: In vitro inhibition of aminopeptidase N (APN) activity in intact U937 cells in presence of Ala-pNA and 10e-3 M concentration of compound; type: cell-based; conditions: U-937
Summary of the method: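 Intact U937 cells (5 × 10⁵) incubated 15 min at 37 °C in 0.1 mL peptidase buffer with Ala-pNA (0.5 mg/mL) and compound at 10^-3 M. pNA release read at 405 nm. Remaining activity expressed as percent of uninhibited control; mean of three to ten experiments ± SD.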
Target sequence in this assay (P15144 whole entry): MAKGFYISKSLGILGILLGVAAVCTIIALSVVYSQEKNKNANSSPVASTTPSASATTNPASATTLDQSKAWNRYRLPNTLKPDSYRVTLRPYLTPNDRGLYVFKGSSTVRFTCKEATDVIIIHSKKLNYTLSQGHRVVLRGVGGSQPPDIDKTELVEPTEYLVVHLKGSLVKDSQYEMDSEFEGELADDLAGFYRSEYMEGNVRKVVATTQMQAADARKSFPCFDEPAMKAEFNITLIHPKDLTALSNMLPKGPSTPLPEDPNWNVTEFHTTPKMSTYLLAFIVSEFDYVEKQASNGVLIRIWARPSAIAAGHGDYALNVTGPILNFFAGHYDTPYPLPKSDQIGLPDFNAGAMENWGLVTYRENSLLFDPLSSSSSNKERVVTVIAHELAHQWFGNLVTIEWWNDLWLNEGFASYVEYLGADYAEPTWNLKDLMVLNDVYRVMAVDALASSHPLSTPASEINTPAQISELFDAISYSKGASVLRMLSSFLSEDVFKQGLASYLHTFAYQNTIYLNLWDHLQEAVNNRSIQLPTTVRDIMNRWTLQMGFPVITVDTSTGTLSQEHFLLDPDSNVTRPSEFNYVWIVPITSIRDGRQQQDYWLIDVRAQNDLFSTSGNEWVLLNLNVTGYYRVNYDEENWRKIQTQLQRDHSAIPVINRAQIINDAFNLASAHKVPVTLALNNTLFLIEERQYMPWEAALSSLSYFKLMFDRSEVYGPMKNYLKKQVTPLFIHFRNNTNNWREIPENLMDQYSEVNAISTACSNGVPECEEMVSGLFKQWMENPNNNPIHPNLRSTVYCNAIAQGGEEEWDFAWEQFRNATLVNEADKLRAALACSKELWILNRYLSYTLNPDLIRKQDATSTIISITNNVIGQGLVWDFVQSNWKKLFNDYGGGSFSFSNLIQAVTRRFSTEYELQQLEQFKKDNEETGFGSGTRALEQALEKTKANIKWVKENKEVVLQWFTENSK

U-937 = assay: In vitro cytotoxicity towards U937 cell growth was evaluated after 3 days of incubation (10e-4 M); type: functional, Homo sapiens
Summary of the method: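 Human monoblastic U937 cells in RPMI 1640 with 10% heat-inactivated FCS, 5% CO2, 37 °C; seeded at 0.5 × 10⁵ cells/mL in fresh medium and exposed continuously to 10^-4 M compound for 3 days. Cells then washed twice and counted, and viability determined by trypan blue exclusion.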

[2] = target: T1, Aminopeptidase N (Sus scrofa) (UniProt P15145); assay: Inhibition of cell surface aminopeptidase N (APN/CD13) at 0.3*10e-3 M compound concentration
T1 sequence (whole entry): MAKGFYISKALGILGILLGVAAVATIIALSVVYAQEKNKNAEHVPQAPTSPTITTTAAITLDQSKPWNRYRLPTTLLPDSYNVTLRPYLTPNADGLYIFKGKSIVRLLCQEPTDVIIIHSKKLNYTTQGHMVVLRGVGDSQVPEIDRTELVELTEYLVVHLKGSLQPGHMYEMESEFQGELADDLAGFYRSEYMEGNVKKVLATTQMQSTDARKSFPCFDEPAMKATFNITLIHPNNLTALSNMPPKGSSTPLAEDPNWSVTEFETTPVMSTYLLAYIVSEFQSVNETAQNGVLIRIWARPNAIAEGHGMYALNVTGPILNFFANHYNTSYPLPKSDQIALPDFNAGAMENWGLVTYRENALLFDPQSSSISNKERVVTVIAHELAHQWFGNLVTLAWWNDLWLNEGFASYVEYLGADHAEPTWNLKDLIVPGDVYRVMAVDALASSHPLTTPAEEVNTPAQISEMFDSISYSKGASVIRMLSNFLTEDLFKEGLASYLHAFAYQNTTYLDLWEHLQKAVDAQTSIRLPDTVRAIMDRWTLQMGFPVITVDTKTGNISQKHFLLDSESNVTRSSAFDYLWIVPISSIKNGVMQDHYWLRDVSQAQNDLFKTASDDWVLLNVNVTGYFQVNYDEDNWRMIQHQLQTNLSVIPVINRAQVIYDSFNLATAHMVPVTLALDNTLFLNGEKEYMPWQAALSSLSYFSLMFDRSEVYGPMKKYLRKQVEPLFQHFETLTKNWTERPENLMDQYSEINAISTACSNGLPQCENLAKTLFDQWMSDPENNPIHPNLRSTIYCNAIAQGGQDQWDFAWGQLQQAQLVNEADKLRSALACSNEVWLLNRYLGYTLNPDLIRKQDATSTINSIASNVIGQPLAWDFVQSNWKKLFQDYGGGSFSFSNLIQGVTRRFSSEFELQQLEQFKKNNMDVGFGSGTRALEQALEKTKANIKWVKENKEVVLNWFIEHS

[3] = target: T2, Neprilysin (Rattus norvegicus) (UniProt P07861); assay: Inhibition of neutral endopeptidase (NEP[…]) at 0.3*10e-3 M compound concentration
T2 sequence (whole entry): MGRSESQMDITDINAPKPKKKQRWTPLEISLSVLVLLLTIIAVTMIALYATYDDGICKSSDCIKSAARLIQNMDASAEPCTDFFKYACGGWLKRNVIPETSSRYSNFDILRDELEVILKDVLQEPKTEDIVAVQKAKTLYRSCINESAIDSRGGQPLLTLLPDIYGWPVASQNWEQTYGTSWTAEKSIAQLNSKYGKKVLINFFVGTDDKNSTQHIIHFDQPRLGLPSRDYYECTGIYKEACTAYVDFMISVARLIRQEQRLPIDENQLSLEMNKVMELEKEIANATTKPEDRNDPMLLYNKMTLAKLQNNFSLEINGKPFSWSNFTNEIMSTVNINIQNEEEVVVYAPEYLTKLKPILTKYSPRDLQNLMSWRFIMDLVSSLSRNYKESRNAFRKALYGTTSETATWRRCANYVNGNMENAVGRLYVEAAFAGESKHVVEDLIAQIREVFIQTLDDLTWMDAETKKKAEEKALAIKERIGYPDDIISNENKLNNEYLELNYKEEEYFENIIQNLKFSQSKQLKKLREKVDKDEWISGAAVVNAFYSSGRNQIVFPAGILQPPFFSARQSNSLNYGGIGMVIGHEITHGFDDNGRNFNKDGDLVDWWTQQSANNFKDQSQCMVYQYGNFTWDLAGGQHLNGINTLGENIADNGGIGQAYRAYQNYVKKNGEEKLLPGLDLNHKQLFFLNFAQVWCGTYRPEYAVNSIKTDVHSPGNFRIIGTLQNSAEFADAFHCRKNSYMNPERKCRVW

[4] = target: Aminopeptidase N (Homo sapiens) (UniProt P15144); assay: Inhibitory concentration of compound towards cell surface aminopeptidase N (APN/CD13) on human U937 cells
Target sequence in this assay (P15144 whole entry, looked up): as the sequence (P15144 whole entry) above

SMILES | inhibition [1] [%] | Cytotoxicity (U-937) [%] | inhibition [2] [%] | inhibition [3] [%] | IC50 [4] [µM]
O=C(O)Cc1cccc2c(=O)c([N+](=O)[O-])c(-c3ccccc3)oc12 | 68 | <10 | – | – | –
COc1ccc(-c2oc3c(CC(=O)O)cccc3c(=O)c2[N+](=O)[O-])cc1[N+](=O)[O-] | 61 | <10 | – | – | –
O=C(O)Cc1cccc2c(=O)cc(-c3ccccc3)oc12 [MITOFLAXONE] | 30 | <10 | – | – | –
COc1cc(-c2oc3cc(O)cc(O)c3c(=O)c2O)ccc1O | – | – | 73 | 49 | –
COc1cccc(-c2oc3c(CC(=O)O)cccc3c(=O)c2[N+](=O)[O-])c1[N+](=O)[O-] | 75 | <10 | – | – | –
O=c1c([N+](=O)[O-])c(-c2ccccc2)oc2ccccc12 | 30 | <10 | – | – | –
O=C(O)Cc1cccc2c(=O)c3c(oc12)-c1ccccc1NC(=O)N3 | 8 | <10 | – | – | –
O=CCc1cccc2c(=O)c([N+](=O)[O-])c(-c3ccccc3)oc12 | 51 | >40 | – | – | –
O=C(O)Cc1cccc2c(=O)c([N+](=O)[O-])c(-c3ccccc3C(=O)OCc3ccccc3)oc12 | 77 | >40 | – | – | –
O=c1c([N+](=O)[O-])c(-c2ccccc2[N+](=O)[O-])oc2ccccc12 | < 5 | >40 | – | – | –
COc1ccc([N+](=O)[O-])c(-c2oc3c(CC(=O)O)cccc3c(=O)c2[N+](=O)[O-])c1 | 80 | <10 | – | – | –
O=C(O)Cc1cccc2c(=O)c([N+](=O)[O-])c(-c3ccc([N+](=O)[O-])cc3)oc12 | 63 | <10 | – | – | –
COC(=O)Cc1cccc2c(=O)c([N+](=O)[O-])c(-c3ccccc3)oc12 | < 5 | <10 | – | – | –
O=C(O)Cc1cccc2c(=O)c([N+](=O)[O-])c(-c3ccccc3OCc3ccccc3)oc12 | 76 | >55 | – | – | –
C=CCc1cccc2c(=O)c([N+](=O)[O-])c(-c3ccccc3[N+](=O)[O-])oc12 | 16 | <10 | – | – | –
COCOC(=O)Cc1cccc2c(=O)c(N)c(-c3ccccc3O)oc12 | 19 | >65 | – | – | –
COCOC(=O)Cc1cccc2c(=O)c([N+](=O)[O-])c(-c3ccccc3OCc3ccccc3)oc12 | 32 | >95 | – | – | –

SMILES | inhibition [1] [%] | Cytotoxicity (U-937) [%] | inhibition [2] [%] | inhibition [3] [%] | IC50 [4] [µM]
O=c1c(O)c(-c2ccc(O)c(O)c2)oc2cc(O)cc(O)c12 | – | – | 73 | 49 | –
COC(=O)c1ccccc1-c1oc2c(CC(=O)O)cccc2c(=O)c1[N+](=O)[O-] | 66 | <10 | – | – | –
O=C(O)Cc1cccc2c(=O)c([N+](=O)[O-])c(-c3ccccc3[N+](=O)[O-])oc12 | 88 | <10 | – | – | 25
O=C(O)Cc1cccc2c(=O)c([N+](=O)[O-])c(-c3ccccc3Cl)oc12 | 76 | 30 | – | – | –
O=C(O)Cc1cccc2c(=O)c([N+](=O)[O-])c(-c3cccc([N+](=O)[O-])c3)oc12 | 44 | <10 | – | – | –
COCOC(=O)Cc1cccc2c(=O)c3c(oc12)-c1ccccc1OC(=O)N3 | 25 | >95 | – | – | –
COc1ccc(-c2oc3c(CC(=O)O)cccc3c(=O)c2[N+](=O)[O-])cc1 | 64 | >40 | – | – | –
O=C(O)Cc1cccc2c(=O)c3c(oc12)-c1ccccc1OC(=O)N3 | 19 | 30 | – | – | –
O=C(O)Cc1cccc2c(=O)cc(-c3ccccc3[N+](=O)[O-])oc12 | 83 | >80 | – | – | –
COCOC(=O)Cc1cccc2c(=O)c([N+](=O)[O-])c(-c3ccccc3[N+](=O)[O-])oc12 | 48 | >85 | – | – | –
O=c1cc(-c2ccccc2)oc2ccccc12 [FLAVONE] | 5 | <10 | – | – | –
O=C(O)Cc1cccc2c(O)c3nc4ccccc4c-3oc12 | 10 | 30 | – | – | –
COc1ccccc1-c1oc2c(CC(=O)O)cccc2c(=O)c1[N+](=O)[O-] | 69 | >20 | – | – | –
Cl.Nc1c(-c2ccccc2)oc2c(CC(=O)O)cccc2c1=O | 33 | <10 | – | – | –
CC(C)C[C@H](NC(=O)[C@@H](O)[C@H](N)Cc1ccccc1)C(=O)O [UBENIMEX] | 85 | >40 | – | – | –
O=c1cc(-c2ccccc2)oc2cc(O)c(O)c(O)c12 | – | – | 57 | 36 | –
